According to ChEMBL document CHEMBL3352778, “HDX reveals unique fragment ligands for the vitamin D receptor” (Bioorg Med Chem Lett, 2014):
Active and inactive are the calls of the source. The calls are words filed in the database; no cut-off is given here.

Columns and labels:
[1] = Antagonist activity at human full length Flag-tagged RXR/His-tagged VDR by Alphascreen assay
Method in brief: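 Antagonist-mode AlphaScreen assay: a non-secosteroidal VDR agonist was added to form the VDR/RXR/DRIP205 complex. Fragments were then added at 10 doses spanning 0.025–500 µM. Dissociation of the complex was quantified as loss of proximity signal on a multilabel reader, and dose–response curves were fitted.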

Homo sapiens = species on record: Homo sapiens; test: Agonist activity at human full length Flag-tagged RXR/His-tagged VDR assessed as ability to recruit coactivator DRIP205 up to 500 uM by Alphascreen assay
Method in brief: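 AlphaScreen proximity assay of the RXR–VDR complex run in agonist mode, i.e. without any added VDR agonist. Read-out is the proximity signal produced when coactivator peptide DRIP205 is recruited to the VDR–RXR complex. Fragments were tested at concentrations up to 500 µM.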

Row | Compound | IC50 [1] [µM] | Activity (Homo sapiens)
1 | Cn1c(=O)c2nc(-c3cccc(O)c3O)nnc2n(C)c1=O | 0.194 | inactive
2 | CCC1CCCCN1CC(=O)c1cccs1 (stereo unspecified) | 20 | inactive
3 | O=C1CC=C(c2ccccc2)O1 | 440 | inactive
4 | CCn1c(O)cc(C)cc1=O | 1.01 | inactive
5 | O=C(O)/C=C(/c1ccccc1)c1cccs1 | 16.7 | inactive
6 | OC(c1ccc(-c2cccs2)cc1)(C(F)(F)F)C(F)(F)F | 1.3 | inactive
7 | Oc1coc(-c2ccccc2)c1 | 14.2 | inactive
8 | Nc1ccc2c(c1)N=C(O)CN2 | 5.37 | inactive
9 | O=C(O)C1CSC=C(c2ccccc2)N1 (stereo unspecified) | 2.77 | inactive
10 | Oc1cnn(-c2ccccc2)c1Cl | 43.2 | inactive
11 | Oc1cc(-c2ccc(Cl)cc2)no1 | 67.1 | inactive
12 | Oc1csc2ccccc12 | 6.83 | inactive
13 | O=C1CCCC=C(Cl)N1c1ccccc1 | 6.98 | inactive
